Experimental data published in publication PMC7125830 (Antiviral Research, 1999).

Assays:
[1] = test system: Vero cells; test: Initial cytotoxicity study; assay type: cell-based, African green monkey; details: at 100 μM concentration
How it was run: (§1)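 Confluent monolayers in triplicate wells of 24-well plates, exposed to compounds diluted from 0.1M DMSO stocks in growth medium (final 10−4 M to 10−8 M). A DMSO co-solvent control was run for each dilution and compared with cell controls. Cytotoxicity scored by abnormal morphology: clumping, detachment or rounding up of cells. Scored +/−.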

[2] = test system: HSV-1 McKrae strain; test: Plaque reduction assay, HSV-1 in Vero cells; assay type: cell-based, herpes simplex virus type 1; details: Human alphaherpesvirus 1, Vero, 96 h
How it was run: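 Confluent Vero monolayers in 24-well plates infected with 100 pfu McKrae strain per well, adsorbed 1 h at 37°C, washed with Hanks' BSS. Agar overlay containing compound dilutions applied to triplicate wells, alongside triplicate cell and virus controls. Day 4: methanol:acetic acid (3:1) fixation, 1% crystal violet stain, plaque count. IC50 calculated from dose-response plots; selectivity index taken as TC50/IC50.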

[3] = test system: A549 cells; test: Initial cytotoxicity study; assay type: cell-based, Human; details: at 100 μM concentration
How it was run: as §1

| IC50 [2] [nM] | Compound | Cytotoxicity [1] | Cytotoxicity [3] |
| --- | --- | --- | --- |
| 1800 | Nc1nc2c(ncn2COCCO)c(=O)[nH]1 [Acyclovir, acyclovir] | − (Vero cells) | – |
| – | Nc1ccn(C[C@@H](CO)OCP(=O)(O)O)c(=O)n1 [Cidofovir] | – | − (A549 cells) |
